Source: PubChem BioAssay
E coli WT exp: growth inhibitors of wild-type E. coli, primary screen, strain BW25113, expanded library, OD600; OD600 absorbance; growth inhibition, % at 100 µM; 0.15% of 98,000 active;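 active means growth inhibition above about 50% at one test dose, limit read from the data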;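 further: growth measured after 20 h incubation at 37 °C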
tolC growth inh: growth inhibitors of E. coli tolC mutant, primary screen, strain BW25113 ΔtolC::kan, 384-well; OD615; growth inhibition, % at 10 µM (by protocol); 2.2% of 65,000 active; AID 573, 2007;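 active means growth inhibition at or above a cutoff equal to the mean over every tested compound plus 3 SD, cut at about 60% in these data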;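 further: growth measured after 20 h incubation at 37 °C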
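Doses: one dose of 10 µM final / Material: E. coli BW25113 ΔtolC::kan, tolC deletion mutant strain / Buffer or medium: LB with kanamycin 50 µg/mL / Evaluation: percent growth inhibition / Detection: optical density read at 615 nm / Incubation: 37 °C, 20 h exposure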
PLAP act: PLAP enzyme activators, biochemical, luminescence, HTS; 1.2% of 96,000 active; purified PLAP enzyme, luminescent substrate read-out; stronger effect = higher value; activation fold at 20 µM; in the data active means activation fold above about 2
PostGolgi yeast: phenotypic screen on post-Golgi transport, primary screen | post-Golgi transport phenotypic cell assay | inhibition, % at 10 µM | 0.9% of 98,000 active;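 further: yeast cells grown in 1536-well plates; yeast grown about 18 h at 30C before absorbance read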
HePTP inhibitor: inhibitors of human HePTP phosphatase, primary screen, biochemical, absorbance, leukemia target | inhibition, % at 20 µM | 0.64% of 110,000 active | recombinant HePTP phosphatase activity, OD absorbance; in the data active means inhibition above about 50%;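 further: plate controls were vehicle for no effect and reference inhibitor for full effect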
Target sequence (P35236 whole entry, looked up): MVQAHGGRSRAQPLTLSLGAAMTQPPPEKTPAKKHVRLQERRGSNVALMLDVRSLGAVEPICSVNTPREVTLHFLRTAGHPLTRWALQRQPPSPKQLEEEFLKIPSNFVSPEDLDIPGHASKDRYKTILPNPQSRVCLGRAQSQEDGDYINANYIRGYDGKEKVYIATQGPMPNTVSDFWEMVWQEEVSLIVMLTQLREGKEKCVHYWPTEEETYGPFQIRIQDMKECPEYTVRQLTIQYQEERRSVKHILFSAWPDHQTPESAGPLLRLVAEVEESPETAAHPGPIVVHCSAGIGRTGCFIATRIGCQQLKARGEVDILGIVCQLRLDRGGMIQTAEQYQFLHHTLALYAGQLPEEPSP
PostGolgi ctrl: growth inhibition of yeast control strain, primary screen, counter-screen for post-Golgi transport modulator project; 5% of 98,000 active; inhibition, % at 10 µM; efflux-deficient yeast background strain, growth absorbance A615, 16 h
* marks the source's active call; other numbers are inactive results; nt = not tested or not shown; ! = not confirmed by another sample. In the library only some 5.4% were active in any assay of this set; here they are far more common. Unless noted, no stated cut-off is given here; in the data, active means inhibition above about 30%; inactive means the rest.

SMILES | E coli WT exp | tolC growth inh | PLAP act | PostGolgi yeast | HePTP inhibitor | PostGolgi ctrl
NC(=O)c1cc2nc(-c3ccc(Cl)c(Cl)c3)cc(C(F)(F)F)n2n1 | nt | nt | nt | nt | 6.7 | nt
Cc1cc(NS(=O)(=O)c2ccc(NC(=O)COc3ccccc3C(C)C)cc2)no1 | -2.0 | 61.9* | 1.5 | 2.7 | 13.2 | -3.9
Cc1ccc(N2C(=O)[C@@H]3Cc4ccccc4CN3C2=O)cc1 | -11.0 | -13.3 | 0.7 | 1.4 | 0.2 | 35.8*
COC(OC)C12c3ccccc3C(c3ccccc31)C1C(=O)N(Cc3cccnc3)C(=O)C12 (stereo not given) | nt | nt | nt | nt | -9.0 | nt
O=C(O)CCN1C(=O)/C(=C/c2ccc(-c3ccc([N+](=O)[O-])cc3)o2)SC1=S | nt | nt | nt | nt | 4.8 | nt
CCc1cc2cc(C(=O)N3CCN(c4ccccc4)CC3)sc2s1 | -13.0 | nt | 0.7 | -1.8 | nt | 3.8
Fc1ccc(C(c2nnnn2Cc2cccs2)N2CCN(C3CCCCC3)CC2)cc1 (stereo not given) | 4.0 | -3.8 | 2.1* | 4.2 | 9.4 | 3.1
CCC(Sc1nc2ccccc2[nH]1)C(=O)Nc1cc(C)on1 (stereo not given) | 1.0 | -2.1 | 2.1* | -1.6 | 3.5 | 6.0
Cc1ccc(NCc2nnc(SCCN3CCCCC3)n2CC2CCCO2)cc1Cl (stereo not given) | 8.0 | -11.2 | 2* | -2.0 | 9.8 | 2.3
O=c1/c(=C/c2ccc(OCCOc3ccc(Br)cc3)cc2)sc2nc3ccccc3n12 | nt | nt | nt | nt | -2.6 | nt
O=C(NCc1ccco1)c1sc(=S)n2c1[nH]c(=O)c1ccccc12 | 11.0 | 99.7* | 1.3 | -6.8 | 20.2 | 32.3*
Cc1cc(-c2ccccc2)nc(N(C)NC(=O)c2c(F)cccc2F)c1S(C)(=O)=O | -11.0 | nt | 1.7 | 4.2 | nt | 30.3*
Cc1sc2ncn(CC(=O)N(CC(=O)NC3CCCC3)Cc3cccs3)c(=O)c2c1C | -9.0 | 20.6 | 1.3 | 1.3 | 5.0 | 10.2
CC1=C(C(=O)Nc2ccccc2)C(c2ccc([N+](=O)[O-])cc2)N2C(=O)CSC2=N1 (stereo not given) | nt | nt | nt | nt | 0.3 | nt
Cc1ccc(OC(F)F)c(NC(=O)Nc2cccc(C(F)(F)F)c2)c1 | 2.0 | nt | 0.7 | -2.4 | nt | 56.4*
Cc1cccc(Oc2nc(-c3ccccc3)cc(C)c2S(C)(=O)=O)c1C | -19.0 | nt | 1.1 | -4.7 | nt | 24.4
O=C(NCCc1ccccc1)C1CCN(c2nc3ccccc3o2)CC1 | -11.0 | -5.0 | 1.1 | -0.3 | 8.9 | 5.6
COc1cccc(-n2cnc3cccc(N)c32)c1 | 0.0 | -6.3 | 1.2 | -2.8 | 91.7*! | -0.4
COc1cc(/C=C2/C=C(c3ccc(C(C)(C)C)cc3)OC2=O)c([N+](=O)[O-])cc1OC | nt | nt | nt | nt | 6.5 | nt
Cn1cc(SCC(=O)Nc2nc3ccccc3s2)c2ccccc21 | -23.0 | 62.0* | 0.9 | 0.5 | 6.7 | 63.9*
COc1ccc(N2CCN(C(c3ccccc3)c3nnnn3Cc3ccc(F)cc3)CC2)cc1 (stereo not given) | -13.0 | 17.9 | 1.6 | -1.9 | 5.1 | 34.1*
Cc1noc(C)c1CSc1nc2ccccc2c(=O)n1-c1ccc(Cl)cc1 | -15.0 | nt | 1.3 | -6.4 | nt | 37.8*
Cc1ccc(C2(C)NC(=O)N(CC(=O)Nc3cc(C)on3)C2=O)cc1 (stereo not given) | 6.0 | nt | 1.1 | -1.4 | nt | 30.8*
Cc1ccc(NC(=O)C2CC(=O)N(c3ccc(C)cc3)C2)cc1 (stereo not given) | nt | nt | nt | nt | 5.4 | nt
O=c1/c(=C/c2ccccc2OCc2ccc(Cl)cc2)sc2nc3ccccc3n12 | nt | nt | nt | nt | -1.7 | nt
O=C(CCc1ccccc1)NNC(=S)NC(=O)c1ccccc1 | 63.0* | nt | 1.2 | 20.6 | nt | 32.4*
Nc1ccc(Cl)c(-c2nc3ccccc3s2)c1 | nt | nt | nt | nt | 6.5 | nt
O=C(COc1ccc(Cl)cc1)Nc1nc(-c2cccs2)cs1 | -10.0 | 69.2* | nt | 7.7 | 1.8 | 21.7
